# Source: PubChem (several laboratories)
# Shown are actives, neighbours in structure and some others; about 2.7% of the full set was active somewhere.
# ABCB1 block = inhibitors of human ABCB1 transporter, ABCG2 counter-screen. CCRF-Adr cells, JC-1 efflux, flow cytometry. inhibition, % at 6.6 µM. actives 0.067% (n = 190,000). AID 1326; in the data active = inhibition above about 40%;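 also: 0% = vehicle and 100% = reference inhibitor; higher value means more JC-1 retained so stronger ABCB1 efflux block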
# Measles CPE = protection of cells from measles virus; actives 1.5% (n = 140,000); protection (pct of control), % at 4 µM; AID 841; Measles virus-infected cells, CPE protection, absorbance; in the data active = protection mostly above about 24%, no sharp cut-off; inactive = mostly below about 26%
# ABCG2 inh = inhibitors of human ABCG2 transporter, ABCB1 counter-screen; Q9UNQ0; actives 0.1% (n = 190,000); inhibition, % at 6.6 µM; IgMXP3 cells, JC-1 efflux, flow cytometry; AID 1325;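 active = inhibition above 80%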;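 also: 0% = DMSO and 100% = nicardipine control wells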
#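 System: two drug-resistant human cell lines, ABCG2 and ABCB1; controls: nicardipine high and DMSO low controls; times: 10 min exposure at 25 °C with rotation, no wash; detection: flow cytometry of retained JC-1 fluorescence; read-out basis: percent efflux inhibition, scaled nicardipine 100% to DMSO 0%; doses: one concentration, 6.6 µM final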
# Redox H2O2 prof = compounds producing H2O2 with reducing agent – biochemical, NIH compound library profiling, artefact control for MLSCN library redox annotation, primary screen | DTT-dependent redox cycling H2O2, phenol red/HRP absorbance; 100% = 100 µM peroxide control, 0% = buffer | activation, % at 10 µM | actives 0.03% (n = 200,000) | AID 878;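 active = activation of at least 50% relative to the plate's high and low controls in the primary single-dose screen; inactive = activation below 50%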;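 also: compound incubated with DTT at 0.8 mM final as the reducing agent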
# FLuc inh counter = Photinus pyralis luciferase inhibition counter-screen. P08659. ATPLite firefly luciferase biochemical luminescence, 10 min. inhibition, % at 10 µM. actives 1.5% (n = 200,000);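 active = inhibition above about 50% when tested at 10 µM, limit read from the data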
# Target sequence (P08659 whole entry, looked up): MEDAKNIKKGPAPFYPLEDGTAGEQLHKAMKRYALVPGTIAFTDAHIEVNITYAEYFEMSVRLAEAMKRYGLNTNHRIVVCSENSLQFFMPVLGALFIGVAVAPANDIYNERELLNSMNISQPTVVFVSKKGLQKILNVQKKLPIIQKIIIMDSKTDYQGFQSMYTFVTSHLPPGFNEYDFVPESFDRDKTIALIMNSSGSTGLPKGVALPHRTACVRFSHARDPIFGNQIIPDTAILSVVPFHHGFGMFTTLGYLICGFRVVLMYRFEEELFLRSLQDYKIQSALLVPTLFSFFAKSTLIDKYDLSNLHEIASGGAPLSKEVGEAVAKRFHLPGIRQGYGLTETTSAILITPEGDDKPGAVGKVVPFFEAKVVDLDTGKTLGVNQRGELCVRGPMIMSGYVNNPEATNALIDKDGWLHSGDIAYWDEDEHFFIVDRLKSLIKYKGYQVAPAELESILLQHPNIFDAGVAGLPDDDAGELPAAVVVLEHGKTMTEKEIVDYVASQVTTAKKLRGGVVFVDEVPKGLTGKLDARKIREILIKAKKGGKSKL
# FLuc stim CS = firefly luciferase counter-screen for stimulation assays; P08659; ATPlite luciferase biochemical, luminescence, 10 min; 0 = ATP-free wells, 1 = DMSO control; activation factor at 10 µM; 200,000 tested, under 10 active; AID 1027;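 active = luciferase activation factor, scaled between plate controls, of at least 2 with compound at 10 µM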
#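 System: cell-free luciferase reagent; medium: PBS as buffer for the ATP substrate; doses: test compounds dosed from 2 mM stocks in 100% DMSO; incubation: 10 min, room temperature; measured by: luminescence from luciferase reaction; read-out: luciferase activation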
# * = called active by the depositor; · = no result shown.
SMILES,ABCB1 block,Measles CPE,ABCG2 inh,Redox H2O2 prof,FLuc inh counter,FLuc stim CS
Cc1cc(C)n(CC(=O)c2cccc(N)c2)n1,0,·,2,-1,-4,1
O=C1Cc2cc(CCN3CCN(c4nsc5ccccc45)CC3)c(Cl)cc2N1,·,·,4,·,-1,1
Cc1cc(C)n(-c2nc(NC(C)(C)C)nc(NC(C)(C)C)n2)n1,1,7,4,18,-3,1
CCOC(=O)C(NCCc1ccccc1F)(NC(=O)CC)C(F)(F)F (configuration not stated),0,13,21,0,-6,1.1
CN=c1scc(-c2ccccc2F)n1/N=C/c1ccc[nH]1,1,·,3,-1,97*,0
CC1CCN(c2c([N+](=O)[O-])c(=O)oc3ccccc23)CC1,0,8,16,0,4,1
Cc1sc2ncnc(N=Nc3c(O)[nH]c4ccccc34)c2c1C,0,18,-2,0,50*,0.5
O=C(Nc1ccc(N2CCOCC2)cc1)c1cn2ccccc2n1,0,4,1,3,93*,0.1
Cc1cc(OCc2ccc(F)cc2)nc(-c2ccccc2O)n1,1,33*,4,1,-7,1.1
CCNC(=S)NNC(=O)C1CCCCC1,1,28*,1,6,-4,1
CC(C)C(NC(=O)COc1ccccc1)C(=O)O (configuration not stated),1,44*,3,0,-8,1.1
CCCN1CC(O)=C(C#N)C1=O,0,·,0,1,-6,1.1
COc1ccc2cc(C(=O)C3CCCN(C(=O)CCc4cnn(C)c4)C3)ccc2c1 (configuration not stated),3,·,12,-1,-6,1.1
CN(C)/N=C/c1ccc(OS(=O)(=O)c2ccccc2)cc1,0,·,2,1,3,1
COCCOCCn1c(/C=C/c2ccccc2)nc2ccccc21,1,·,14,0,84*,0.2
CNC(=O)c1ccccc1NC(=O)C1CC(=O)N(c2ccc(OC)cc2)C1 (configuration not stated),1,·,2,1,1,1
O=C(Nc1ccc(-c2nc3ccc(NC(=O)c4cccs4)cc3[nH]2)cc1)c1cccs1,-4,9,-6,2,-7,1.1
O=C(NC(=S)Nc1nc2ccccc2s1)c1ccco1,-1,10,-6,0,80*,0.2
O=C(c1cccs1)c1ccc(-c2cccs2)s1,-1,11,0,0,78*,0.2
Cc1cccc(Nc2nnc(SCC(=O)Nc3ccccc3[N+](=O)[O-])s2)c1,6,10,41,0,20,0.8
CC(NS(C)(=O)=O)C(c1cccs1)N1CCN(Cc2ccccc2)CC1 (configuration not stated),0,31*,2,0,-3,1
O=c1oc(-c2ccco2)nc2c1cnn2-c1ccccc1,0,4,3,2,-2,1
O=C1/C(=C/N(C(=O)c2ccco2)c2ccc(Br)cc2)Sc2ccccc21,-1,6,-3,0,83*,0.2
Cc1ccccc1NC(=O)Cc1nc(-c2ccc3ccccc3c2)cs1,1,4,40,2,-2,1
CCN(Cc1nc2cc(OC)c(OC)cc2c(=O)[nH]1)C(=O)c1ccc(S(=O)(=O)N(C)C)cc1,1,6,6,-3,1,1
SMILES,ABCB1 block,Measles CPE,ABCG2 inh,Redox H2O2 prof,FLuc inh counter,FLuc stim CS
C=CCc1c(OC)ccc2ccc(=O)oc12,0,36*,1,0,-7,1.1
O=C(CCc1nc2ccccc2c(=O)[nH]1)Nc1ccc(Cl)c(Cl)c1,-1,31*,-1,0,-4,1
COc1ccc(/C(N)=N/OC(=O)c2cccs2)cc1OC,0,·,4,-1,24,0.8
Fc1cccc2sc(Nc3nnc(-c4ccco4)o3)nc12,0,12,0,-2,68*,0.3
CC(C)(C)CC(=O)Nc1cccc(-c2cn3cccnc3n2)c1,-1,·,3,0,61*,0.4
CC(C)c1ccc(-c2cc(C(=O)N3N=C(C(F)F)CC3(O)C(F)F)c3ccccc3n2)cc1 (configuration not stated),1,27,4,0,65*,0.4
Cc1ccn2c(C(=O)N/N=C\c3ccccc3[N+](=O)[O-])c(C)nc2c1,·,·,·,2,·,·
Cc1cc(C)cc(N(CC(=O)NC2CCCC2)C(=O)C2(C)CC(=O)N=C3C=CC=CN32)c1 (configuration not stated),0,·,0,0,-6,1.1
COc1ccc(/C=N\NC(=O)C2=NNC(=O)C2C)cc1 (configuration not stated),0,4,9,-3,69*,0.3
COc1ccc(S(=O)(=O)N(CC(=O)NCC2CCCO2)c2ccc(F)cc2)cc1OC (configuration not stated),0,6,0,2,-7,1.1
Cc1cc(/C=C(\C#N)C(=O)Nc2ccccc2)c(C)n1-c1cccnc1,2,15,6,1,51*,0.5
O=C(Nc1ccc(N2CCOCC2)cc1)c1ccccc1SCC(=O)N1CCCC1,-1,·,3,0,-5,1
O=C(c1cc2ccccc2o1)c1cccs1,1,15,4,4,26,0.7
NC(=O)Cn1c(S(=O)(=O)Cc2ccccc2)nc2ccccc21,·,·,·,0,·,·
Cc1cc(NCc2ccco2)n2ncnc2n1,·,10,0,0,-7,1.1
COc1cccc2cc(-c3nnc(-c4ccccc4)o3)c(=O)oc12,2,·,12,0,91*,0.1
O=C(COC(=O)c1cnccn1)NCc1ccc2c(c1)OCO2,0,·,2,-2,-6,1.1
c1ccc(-c2noc(-c3ccccc3-c3ccccc3)n2)cc1,1,1,4,0,-4,1
CCOc1ccc2nc(NC(=O)c3ccc(OCC4CCCO4)cc3)sc2c1 (configuration not stated),-1,2,-5,1,22,0.8
COC(=O)C1C(=O)c2c([nH]c(C(=O)OC3CCCCC3)c2C)CC1C (configuration not stated),0,33*,1,0,25,0.7
Cc1ccc(C(=O)Nc2ccccc2SCC2CSc3nc4ccccc4c(=O)n32)cc1 (configuration not stated),1,63*,11,-4,-7,1.1
Fc1ccccc1N=C1NN=C(c2ccccc2)CS1,0,·,0,-1,30,0.7
COCC(C)n1c(C)cc(C(=O)Cn2nc(C(=O)O)c3ccccc3c2=O)c1C (configuration not stated),2,·,12,0,71*,0.3
C=CCN1C(=O)CN=C1Nc1cc(C)ccc1C,0,4,-1,-2,-3,1
Cc1cc(C)c(S(=O)(=O)c2ccccc2C)c(OCC(C)(C)C)n1,0,22,1,-1,-6,1.1
Cn1c(CNc2ccc(Cl)cc2)nnc1SCc1ccccc1,1,2,3,1,-4,1
COc1ccc2cc(-c3[nH]ncc3CN3C[C@@H]4CCC[C@H]3C4)ccc2c1,1,·,3,1,-5,1
